Assay results: ChEMBL document CHEMBL4689842, “EUbOPEN Chemogenomics Library wave 1” (2021)
“And” between values parts separate entries of the source, which are not always exact repeats. Identical values can stand only once.

What was measured:
Format in all cases: toxicity, cell-based
Fibroblast [1] = test: Multiplex assay against human fibroblast; conditions: 10 µM, compound concentration 10 uM
Method in brief: (§1)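 On a CQ1 microscope at 37°C and 5% CO2, live cells were imaged after compound addition. They had been stained at seeding with Hoechst33342, BioTracker Green Microtubule Cytoskeleton Dye, MitoTracker Red and Annexin V Alexa Fluor 680. CellPathfinder machine-learning gating assigned cells to Hoechst high-intensity objects or normal cells, normal cells to healthy, pyknosed or fragmented nuclei, and pyknosed cells to mitotic or apoptotic. Tubulin, mitochondrial-mass and membrane-permeability phenotypes are per cents of healthy-nucleus cells.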

U2OS [2] = test: Incucyte cell viability with U2OS; conditions: human, 10 µM, compound concentration 10 uM; further: filed as whole numbers so only -1 and 0 and 1 occur
HEK-293T [3] = test: Incucyte cell viability with HEK293T; conditions: human, 10 µM, compound concentration 10 uM; further: filed as whole numbers so only -1 and 0 and 1 occur
Fibroblast [4] = test: Incucyte cell viability with human fibroblast; conditions: 10 µM, compound concentration 10 uM; further: filed as whole numbers so only -1 and 0 and 1 occur
U2OS [5] = test: Multiplex assay against U2OS; conditions: human, 10 µM, compound concentration 10 uM; method in brief: as §1
HEK-293T [6] = test: Multiplex assay against HEK293T; conditions: human, 10 µM, compound concentration 10 uM; method in brief: as §1;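 on Population Tubulin-Different-Phenotype (%): share of the cells with healthy nuclei that show this phenotype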
[7] = 0 h, replicate number 1, timepoint 0 hours
[8] = 0 h, replicate number 2, timepoint 0 hours
[9] = 6 h, replicate number 1, timepoint 6 hours
[10] = 12 h, replicate number 1, timepoint 12 hours
[11] = 18 h, replicate number 1, timepoint 18 hours
[12] = 24 h, replicate number 1, timepoint 24 hours
[13] = 6 h, replicate number 2, timepoint 6 hours

C[C@@H]1CN(c2cc(-c3nn(C)c4ccc(OC5(C)CC5)cc34)ncn2)C[C@H](C)O1 [MLi-2-NC]
Population Apoptotic (%) (Fibroblast [1]; 12 h, replicate 1): 65% and 70% | Population Fragmented Nuclei (%) (Fibroblast [1]; 12 h, replicate 1): 24% and 21% | Population Healthy Nuclei (%) (Fibroblast [1]; 12 h, replicate 1): 59% and 61% | Population Hoechst High Intensity Objects (%) (Fibroblast [1]; 12 h, replicate 1): 9% and 12% | Population Mitochondria Different-Phenotype (%) (Fibroblast [1]; 12 h, replicate 1): 3% | Population Mitotic Cells (%) (Fibroblast [1]; 12 h, replicate 1): 34% and 29% | Population Normal (%) (Fibroblast [1]; 12 h, replicate 1): 90% and 87% | Population Pyknosed Nuclei (%) (Fibroblast [1]; 12 h, replicate 1): 16% | Total Cell Count (Fibroblast [1]; 12 h, replicate 1): 234 and 261 | Population Apoptotic (%) (Fibroblast [1]; 12 h, replicate 2): 42% and 50% | Population Fragmented Nuclei (%) (Fibroblast [1]; 12 h, replicate 2): 44% and 53% | Population Healthy Nuclei (%) (Fibroblast [1]; 12 h, replicate 2): 36% and 42% | Population Hoechst High Intensity Objects (%) (Fibroblast [1]; 12 h, replicate 2): 32% and 43% | Population Membrane Permeable-Phenotype (%) (Fibroblast [1]; 12 h, replicate 2): 21% and 15% | Population Mitochondria Different-Phenotype (%) (Fibroblast [1]; 12 h, replicate 2): 7% and 10% | Population Mitotic Cells (%) (Fibroblast [1]; 12 h, replicate 2): 57% and 50% | Population Normal (%) (Fibroblast [1]; 12 h, replicate 2): 67% and 56% | Population Tubulin-Different-Phenotype (%) (Fibroblast [1]; 12 h, replicate 2): 21% and 20% | Total Cell Count (Fibroblast [1]; 12 h, replicate 2): 56 and 83 | Population Apoptotic (%) (Fibroblast [1]; 24 h, replicate 1): 45% and 61% | Population Fragmented Nuclei (%) (Fibroblast [1]; 24 h, replicate 1): 25% and 27% | Population Healthy Nuclei (%) (Fibroblast [1]; 24 h, replicate 1): 59% and 56% | Population Hoechst High Intensity Objects (%) (Fibroblast [1]; 24 h, replicate 1): 12% and 11% | Population Membrane Permeable-Phenotype (%) (Fibroblast [1]; 24 h, replicate 1): 9% and 7% | Population Mitochondria Different-Phenotype (%) (Fibroblast [1]; 24 h, replicate 1): 3% and 9% | Population Mitotic Cells (%) (Fibroblast [1]; 24 h, replicate 1): 54% and 38% | Population Normal (%) (Fibroblast [1]; 24 h, replicate 1): 87% and 88% | Population Pyknosed Nuclei (%) (Fibroblast [1]; 24 h, replicate 1): 14% and 16% | Population Tubulin-Different-Phenotype (%) (Fibroblast [1]; 24 h, replicate 1): 8% and 22% | Total Cell Count (Fibroblast [1]; 24 h, replicate 1): 282 and 230 | Population Apoptotic (%) (Fibroblast [1]; 24 h, replicate 2): 62% and 50% | Population Fragmented Nuclei (%) (Fibroblast [1]; 24 h, replicate 2): 53% and 63% | Population Healthy Nuclei (%) (Fibroblast [1]; 24 h, replicate 2): 21% and 28% | Population Hoechst High Intensity Objects (%) (Fibroblast [1]; 24 h, replicate 2): 33% and 34% | Population Membrane Permeable-Phenotype (%) (Fibroblast [1]; 24 h, replicate 2): 42% and 23% | Population Mitotic Cells (%) (Fibroblast [1]; 24 h, replicate 2): 37% and 50% | Population Normal (%) (Fibroblast [1]; 24 h, replicate 2): 66% and 65% | Population Tubulin-Different-Phenotype (%) (Fibroblast [1]; 24 h, replicate 2): 42% and 30% | Total Cell Count (Fibroblast [1]; 24 h, replicate 2): 48 and 70 | Growth Rate (U2OS [2]; [7]): 1 | Growth Rate (U2OS [2]; [8]): 0 | Growth Rate (U2OS [2]; [9]): 1 | Growth Rate (U2OS [2]; [10]): 1 | Growth Rate (U2OS [2]; [11]): 0 | Growth Rate (U2OS [2]; 18 h, replicate number 2, timepoint 18 hours): 1 | Growth Rate (U2OS [2]; [12]): 0 | Growth Rate (U2OS [2]; 24 h, replicate number 2, timepoint 24 hours): 1 | Growth Rate (HEK-293T [3]; [7]): 0 | Growth Rate (HEK-293T [3]; [9]): 1 | Growth Rate (HEK-293T [3]; [13]): 0 | Growth Rate (HEK-293T [3]; [10]): 0 | Growth Rate (HEK-293T [3]; [11]): 0 | Growth Rate (HEK-293T [3]; [12]): 0 | Growth Rate (Fibroblast [4]; [8]): 0 | Growth Rate (Fibroblast [4]; [9]): 0 | Growth Rate (Fibroblast [4]; [13]): 1 | Growth Rate (Fibroblast [4]; [10]): 1 | Growth Rate (Fibroblast [4]; [11]): 0 | Growth Rate (Fibroblast [4]; [12]): 0 | Population Apoptotic (%) (U2OS [5]; 12 h, replicate 1): 80% and 54% | Population Fragmented Nuclei (%) (U2OS [5]; 12 h, replicate 1): 2% | Population Healthy Nuclei (%) (U2OS [5]; 12 h, replicate 1): 93% and 87% | Population Hoechst High Intensity Objects (%) (U2OS [5]; 12 h, replicate 1): 4% and 5% | Population Membrane Permeable-Phenotype (%) (U2OS [5]; 12 h, replicate 1): 19% and 9% | Population Mitochondria Different-Phenotype (%) (U2OS [5]; 12 h, replicate 1): 14% and 30% | Population Mitotic Cells (%) (U2OS [5]; 12 h, replicate 1): 20% and 45% | Population Normal (%) (U2OS [5]; 12 h, replicate 1): 95% and 94% | Population Pyknosed Nuclei (%) (U2OS [5]; 12 h, replicate 1): 3% and 7% | Population Tubulin-Different-Phenotype (%) (U2OS [5]; 12 h, replicate 1): 16% and 29% | Total Cell Count (U2OS [5]; 12 h, replicate 1): 165 and 347 | Population Apoptotic (%) (U2OS [5]; 12 h, replicate 2): 50% and 40% | Population Fragmented Nuclei (%) (U2OS [5]; 12 h, replicate 2): 5% and 7% | Population Healthy Nuclei (%) (U2OS [5]; 12 h, replicate 2): 91% and 88% | Population Hoechst High Intensity Objects (%) (U2OS [5]; 12 h, replicate 2): 9% and 15% | Population Membrane Permeable-Phenotype (%) (U2OS [5]; 12 h, replicate 2): 14% and 7% | Population Mitochondria Different-Phenotype (%) (U2OS [5]; 12 h, replicate 2): 21% and 26% | Population Mitotic Cells (%) (U2OS [5]; 12 h, replicate 2): 50% and 60% | Population Normal (%) (U2OS [5]; 12 h, replicate 2): 90% and 84% | Population Tubulin-Different-Phenotype (%) (U2OS [5]; 12 h, replicate 2): 14% and 41% | Total Cell Count (U2OS [5]; 12 h, replicate 2): 153 and 242 | Population Apoptotic (%) (U2OS [5]; 24 h, replicate 1): 44% and 50% | Population Healthy Nuclei (%) (U2OS [5]; 24 h, replicate 1): 92% | Population Hoechst High Intensity Objects (%) (U2OS [5]; 24 h, replicate 1): 1% | Population Membrane Permeable-Phenotype (%) (U2OS [5]; 24 h, replicate 1): 10% and 3% | Population Mitochondria Different-Phenotype (%) (U2OS [5]; 24 h, replicate 1): 16% and 21% | Population Mitotic Cells (%) (U2OS [5]; 24 h, replicate 1): 55% and 50% | Population Normal (%) (U2OS [5]; 24 h, replicate 1): 98% | Population Tubulin-Different-Phenotype (%) (U2OS [5]; 24 h, replicate 1): 16% and 32% | Total Cell Count (U2OS [5]; 24 h, replicate 1): 226 and 387 | Population Fragmented Nuclei (%) (U2OS [5]; 24 h, replicate 2): 4% and 3% | Population Healthy Nuclei (%) (U2OS [5]; 24 h, replicate 2): 90% and 93% | Population Hoechst High Intensity Objects (%) (U2OS [5]; 24 h, replicate 2): 11% and 4% | Population Membrane Permeable-Phenotype (%) (U2OS [5]; 24 h, replicate 2): 12% and 8% | Population Mitochondria Different-Phenotype (%) (U2OS [5]; 24 h, replicate 2): 27% and 18% | Population Normal (%) (U2OS [5]; 24 h, replicate 2): 88% and 95% | Population Pyknosed Nuclei (%) (U2OS [5]; 24 h, replicate 2): 4% and 3% | Population Tubulin-Different-Phenotype (%) (U2OS [5]; 24 h, replicate 2): 18% and 37% | Total Cell Count (U2OS [5]; 24 h, replicate 2): 183 and 245 | Population Apoptotic (%) (HEK-293T [6]; 12 h, replicate 1): 9% and 22% | Population Fragmented Nuclei (%) (HEK-293T [6]; 12 h, replicate 1): 18% and 14% | Population Healthy Nuclei (%) (HEK-293T [6]; 12 h, replicate 1): 55% and 62% | Population Hoechst High Intensity Objects (%) (HEK-293T [6]; 12 h, replicate 1): 10% and 16% | Population Membrane Permeable-Phenotype (%) (HEK-293T [6]; 12 h, replicate 1): 4% and 3% | Population Mitochondria Different-Phenotype (%) (HEK-293T [6]; 12 h, replicate 1): 5% and 6% | Population Mitotic Cells (%) (HEK-293T [6]; 12 h, replicate 1): 90% and 77% | Population Normal (%) (HEK-293T [6]; 12 h, replicate 1): 89% and 83% | Population Pyknosed Nuclei (%) (HEK-293T [6]; 12 h, replicate 1): 25% and 23% | Total Cell Count (HEK-293T [6]; 12 h, replicate 1): 441 and 673 | Population Apoptotic (%) (HEK-293T [6]; 12 h, replicate 2): 6% and 12% | Population Fragmented Nuclei (%) (HEK-293T [6]; 12 h, replicate 2): 7% and 4% | Population Healthy Nuclei (%) (HEK-293T [6]; 12 h, replicate 2): 87% and 89% | Population Hoechst High Intensity Objects (%) (HEK-293T [6]; 12 h, replicate 2): 2% and 3% | Population Membrane Permeable-Phenotype (%) (HEK-293T [6]; 12 h, replicate 2): 2% | Population Mitochondria Different-Phenotype (%) (HEK-293T [6]; 12 h, replicate 2): 8% and 14% | Population Mitotic Cells (%) (HEK-293T [6]; 12 h, replicate 2): 93% and 87% | Population Normal (%) (HEK-293T [6]; 12 h, replicate 2): 97% and 96% | Population Pyknosed Nuclei (%) (HEK-293T [6]; 12 h, replicate 2): 4% and 6% | Population Tubulin-Different-Phenotype (%) (HEK-293T [6]; 12 h, replicate 2): 5% and 14% | Total Cell Count (HEK-293T [6]; 12 h, replicate 2): 1849 and 1412 | Population Apoptotic (%) (HEK-293T [6]; 24 h, replicate 1): 11% and 25% | Population Fragmented Nuclei (%) (HEK-293T [6]; 24 h, replicate 1): 16% and 12% | Population Healthy Nuclei (%) (HEK-293T [6]; 24 h, replicate 1): 72% and 75% | Population Hoechst High Intensity Objects (%) (HEK-293T [6]; 24 h, replicate 1): 6% and 11% | Population Membrane Permeable-Phenotype (%) (HEK-293T [6]; 24 h, replicate 1): 3% | Population Mitochondria Different-Phenotype (%) (HEK-293T [6]; 24 h, replicate 1): 1% and 5% | Population Mitotic Cells (%) (HEK-293T [6]; 24 h, replicate 1): 88% and 74% | Population Normal (%) (HEK-293T [6]; 24 h, replicate 1): 93% and 88% | Population Pyknosed Nuclei (%) (HEK-293T [6]; 24 h, replicate 1): 10% and 12% | Total Cell Count (HEK-293T [6]; 24 h, replicate 1): 505 and 711 | Population Apoptotic (%) (HEK-293T [6]; 24 h, replicate 2): 3% and 7% | Population Fragmented Nuclei (%) (HEK-293T [6]; 24 h, replicate 2): 24% and 13% | Population Healthy Nuclei (%) (HEK-293T [6]; 24 h, replicate 2): 73% and 83% | Population Hoechst High Intensity Objects (%) (HEK-293T [6]; 24 h, replicate 2): 2% and 4% | Population Membrane Permeable-Phenotype (%) (HEK-293T [6]; 24 h, replicate 2): 5% | Population Mitochondria Different-Phenotype (%) (HEK-293T [6]; 24 h, replicate 2): 2% and 4% | Population Mitotic Cells (%) (HEK-293T [6]; 24 h, replicate 2): 96% and 92% | Population Normal (%) (HEK-293T [6]; 24 h, replicate 2): 97% and 95% | Population Pyknosed Nuclei (%) (HEK-293T [6]; 24 h, replicate 2): 1% and 3% | Total Cell Count (HEK-293T [6]; 24 h, replicate 2): 3187 and 2081
